# Source: ChEMBL document CHEMBL5352420, “Enantioselective synthesis of 4-amino-3,4-dihydrocoumarins and their non-cyclic hydroxyester precursors: Biological evaluation for the treatment of glioblastoma multiforme” (Eur J Med Chem, 2022)
# pIC50: −log10 of the molar value. The source made the active and inactive calls. The rule behind the calls is not given here.
# Legend:
# [1] = Cytotoxicity against mouse N13 cells assessed as cell viability at 0.4 uM incubated for 24 hrs by MTT assay relative to control; format: functional; conditions: read-out: Activity
# Summary of the method: (§1)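 MTT assay (mitochondrial activity). Cells grown at 37 °C, humidified 5% CO2: N13 in RPMI, F98 in DMEM.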
# [2] = Cytotoxicity against mouse N13 cells assessed as cell growth inhibition incubated for 24 hrs by MTT assay; format: functional, cell-based; conditions: N13, 24 h; summary of the method: as §1
# F98 [3] = experiment: Cytotoxicity against rat F98 cells assessed as cell viability at 0.4 uM incubated for 24 hrs by MTT assay relative to control; format: functional; conditions: read-out: Activity; summary of the method: as §1
# F98 [4] = experiment: Cytotoxicity against rat F98 cells assessed as cell growth inhibition incubated for 24 hrs by MTT assay; format: functional, cell-based; conditions: F98, 24 h; summary of the method: as §1
# [5] = Cytotoxicity against mouse N13 cells assessed as cell viability at 0.5 uM incubated for 24 hrs by MTT assay relative to control; format: functional; conditions: read-out: Activity; summary of the method: as §1
# F98 [6] = experiment: Cytotoxicity against rat F98 cells assessed as cell viability at 0.5 uM incubated for 24 hrs by MTT assay relative to control; format: functional; conditions: read-out: Activity; summary of the method: as §1
# [7] = Cytotoxicity against mouse N13 cells assessed as cell viability at 0.36 uM incubated for 24 hrs by MTT assay relative to control; format: functional; conditions: read-out: Activity; summary of the method: as §1
# F98 [8] = experiment: Cytotoxicity against rat F98 cells assessed as cell viability at 0.36 uM incubated for 24 hrs by MTT assay relative to control; format: functional; conditions: read-out: Activity; summary of the method: as §1
# F98 [9] = experiment: Cytotoxicity in rat F98 cells co-cultured with CM-Dil-labeled mouse N13 cells assessed as decrease in number of rat F98 cells measured after 24 hrs by bright-field microscopy; format: functional, cell-based; conditions: dose <= 100.0 µg/ml
# Summary of the method: (§2)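 Co-culture. N13 cells pre-labelled with the red membrane dye CM-DiI, then seeded together with F98 cells. Cells exposed to 0, 10 or 100 µg/mL for 24 h. Brightfield and fluorescence images taken on a high-content imager. Cell types separated by automatic segmentation on morphology (N13 rounded, F98 elongated) plus label. Cell counts and percentages of each type reported.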
# N13 [10] = experiment: Cytotoxicity in CM-Dil-labeled mouse N13 cells co-cultured with rat F98 cells assessed as increase in number of mouse N13 cells upto 100 ug/ml measured after 24 hrs by bright-field microscopy; format: functional, cell-based; conditions: dose <= 100.0 µg/ml; summary of the method: as §2
# N13 [11] = experiment: Induction of apoptosis in mouse N13 cells assessed as accumulation at sub G0/G1 phase at 100 ug/ml incubated for 24 hrs by flow cytometry; format: functional, cell-based; conditions: dose 100.0 µg/ml
# Summary of the method: (§3)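 N13 or F98 cells exposed to 100 µg/mL for 24 h, untreated cells as controls. DNA content measured by flow cytometry. The fraction in the sub-G0/1 region taken as apoptotic cells.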
# F98 [12] = experiment: Induction of apoptosis in rat F98 cells assessed as accumulation at sub G0/G1 phase at 100 ug/ml incubated for 24 hrs by flow cytometry relative to control; format: functional; conditions: dose 100 µg/ml; summary of the method: as §3
# [13] = Toxicity in rat assessed as brain injury administered locally in caudate nucleus of brain measured after 30 days by MRI analysis; format: tissue-based; conditions: in vivo, other, 720 h, route it, time 30 day
# Summary of the method: (§4)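 Non-tumor-bearing rats given a local injection into the caudate nucleus; PBS injected at the same site as control. Brain injury checked by in vivo MRI up to 30 days. Animals watched for external signs of pain or suffering. Survival monitored for 30 days.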
# [14] = Toxicity in rat assessed as signs of pain administered locally in caudate nucleus of brain measured after 30 days; format: tissue-based; conditions: in vivo, other, 720 h, route it, time 30 day; summary of the method: as §4
# [15] = Toxicity in rat assessed as signs of suffering administered locally in caudate nucleus of brain measured after 30 days; format: tissue-based; conditions: in vivo, other, 720 h, route it, time 30 day; summary of the method: as §4
# [16] = Toxicity in rat assessed as survival rate administered locally in caudate nucleus of brain measured after 30 days relative to control; format: tissue-based; conditions: in vivo, route it, time 30 day
# Summary of the method: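 Non-tumor-bearing rats received compound by local injection into the caudate nucleus, with PBS injected into the same region as control. Brains were imaged by in vivo MRI (9.4 T) before and 30 days after injection. Animals were watched for signs of pain, and survival over 30 days was plotted as Kaplan-Meier.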
# F98 [17] = experiment: Antitumor activity against rat F98 cells xenografted in Fisher rat assessed as necrotic/apoptotic tumor cells at 5 mg/kg, IT measured after 2 days by MRI analysis; format: functional, organism-based; conditions: time 2.0 day
# F98 [18] = experiment: Antitumor activity against rat F98 cells xenografted in Fisher rat assessed as average tumor volume at 5 mg/kg, IT measured after 2 days by MRI analysis (reference value: 845 mm^3); format: functional; conditions: time 2 day
# [19] = Toxicity in Fisher rat xenografted with rat F98 cells assessed as animal survival at 5 mg/kg, IT measured for 5 days; format: organism-based; conditions: in vivo, other, 120 h, time 5 day
# Summary of the method: (§5)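 F98 glioma cells implanted in rats per an earlier protocol. Tumor volume followed by T₂-weighted MRI (9.4 T, turbo-RARE, TE 33 ms, TR 2500 ms) on days 3, 5, 8, 10, 12 and 15. On day 10 (mean tumor about 325 mm³), compound in PBS was given intratumorally at 5 mg/kg; PBS alone was the control. Survival was plotted as Kaplan-Meier.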
# F98 [20] = experiment: Antitumor activity against rat F98 cells xenografted in Fisher rat assessed as average tumor volume at 5 mg/kg, IT measured after 5 days by MRI analysis; format: functional; conditions: time 5 day
# [21] = Toxicity in Fisher rat xenografted with rat F98 cells assessed as animal survival at 5 mg/kg, IT measured for 16 days; format: organism-based; conditions: in vivo, other, 384 h, time 16 day; summary of the method: as §5
# [22] = Cytotoxicity against mouse N13 cells assessed as cell viability at 0.28 uM incubated for 24 hrs by MTT assay relative to control; format: functional; conditions: read-out: Activity; summary of the method: as §1
# F98 [23] = experiment: Cytotoxicity against rat F98 cells assessed as cell viability at 0.28 uM incubated for 24 hrs by MTT assay relative to control; format: functional; conditions: read-out: Activity; summary of the method: as §1
# [24] = Cytotoxicity against mouse N13 cells assessed as cell viability at 0.31 uM incubated for 24 hrs by MTT assay relative to control; format: functional; conditions: read-out: Activity; summary of the method: as §1
# F98 [25] = experiment: Cytotoxicity against rat F98 cells assessed as cell viability at 0.31 uM incubated for 24 hrs by MTT assay relative to control; format: functional; conditions: read-out: Activity; summary of the method: as §1
# [26] = Cytotoxicity against mouse N13 cells assessed as cell viability at 0.34 uM incubated for 24 hrs by MTT assay relative to control; format: functional; conditions: read-out: Activity; summary of the method: as §1
# F98 [27] = experiment: Cytotoxicity against rat F98 cells assessed as cell viability at 0.34 uM incubated for 24 hrs by MTT assay relative to control; format: functional; conditions: read-out: Activity; summary of the method: as §1
structure (smiles),measurement,setting,value
CCOC(=O)C[C@@H](N)c1ccccc1O,viability at 0.4 µM,[1],40%
same,pIC50,[2],3.35
same,viability at 0.4 µM,F98 [3],35%
same,pIC50,F98 [4],3.11
N[C@H]1CC(=O)Oc2ccccc21,viability at 0.5 µM,[5],15%
same,pIC50,[2],2.80
same,viability at 0.5 µM,F98 [6],55%
same,pIC50,F98 [4],3.32
CCOC(=O)C[C@H](N)c1ccc(OC)cc1O,viability at 0.36 µM,[7],55%
same,pIC50,[2],3.47
same,viability at 0.36 µM,F98 [8],45%
same,pIC50,F98 [4],3.33
CCOC(=O)C[C@H](N)c1cc(OC)ccc1O,viability at 0.36 µM,[7],70%
same,pIC50,[2],4.40
same,viability at 0.36 µM,F98 [8],5%
CCOC(=O)C[C@H](N)c1ccccc1O.Cl,viability at 0.4 µM,[1],0%
same,viability at 0.4 µM,F98 [3],60%
same,pIC50,F98 [4],3.85
same,Activity,F98 [9],Dose-Dependent Effect
same,Activity,N13 [10],Active
same,Activity,N13 [11],inactive
same,Activity,F98 [12],42%
same,Activity,[13],Non-Toxic
same,Activity,[14],Non-Toxic
same,Activity,[15],Non-Toxic
same,survival at 720 h,[16],100%
same,Activity,F98 [17],Active
same,Activity,F98 [18],370 mm3
same,Activity,[19],Non-Toxic
same,Activity,F98 [20],815 mm3
same,Activity,[21],Non-Toxic
CCOC(=O)C[C@H](N)c1cc(Br)cc(OC)c1O,viability at 0.28 µM,[22],60%
same,pIC50,[2],3.66
same,viability at 0.28 µM,F98 [23],60%
same,pIC50,F98 [4],3.77
CCOC(=O)C[C@H](N)c1cc(Br)ccc1O,viability at 0.31 µM,[24],40%
same,pIC50,[2],3.30
same,viability at 0.31 µM,F98 [25],60%
same,pIC50,F98 [4],3.68
CCOC(=O)C[C@H](N)c1cc([N+](=O)[O-])ccc1O,viability at 0.34 µM,[26],30%
same,pIC50,[2],3.18
same,viability at 0.34 µM,F98 [27],20%
same,pIC50,F98 [4],2.94
